Test results taken from ChEMBL document CHEMBL1799990, “Triazole and dihydroimidazole alkaloids from the marine sediment-derived fungus Penicillium paneum SD-44” (J Nat Prod, 2011).
Calls of active or inactive are those of the source. The rule behind the calls is not given here.

Legend:
A549 = experiment: Cytotoxicity against human A549 cells; format: functional, cell-based
SMMC-7721 = experiment: Cytotoxicity against human SMMC7721 cells; format: functional, cell-based
Bel-7402 = experiment: Cytotoxicity against human Bel7402 cells; format: functional, cell-based
[1] = test system: Fusarium oxysporum f. sp. vasinfectum; experiment: Antifungal activity against Fusarium oxysporum f. sp. vasinfectum by disk diffusion method; format: functional, organism-based
Method in brief: (§1)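 Disk diffusion assay against the five plant-pathogenic fungi, run alongside amphotericin B as the positive control.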

Aspergillus niger = experiment: Antifungal activity against Aspergillus niger by disk diffusion method; format: functional, organism-based; method in brief: as §1
Alternaria brassicae = experiment: Antifungal activity against Alternaria brassicae by disk diffusion method; format: functional; method in brief: as §1
[2] = Antifungal activity against Coniella diplodiella by disk diffusion method; format: functional; method in brief: as §1
Escherichia coli = experiment: Antibacterial activity against Escherichia coli by disk diffusion method; format: functional, organism-based
Method in brief: (§2)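 Disk diffusion assay against the two bacteria, run alongside chloramphenicol as the positive control.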

[3] = test system: Botryosphaeria berengeriana; experiment: Antifungal activity against Physalospora pyricola by disk diffusion method; format: functional, organism-based; method in brief: as §1
Staphylococcus aureus = experiment: Antibacterial activity against Staphylococcus aureus by disk diffusion method; format: functional, organism-based; method in brief: as §2

SMILES	IC50 (A549) [µM]	IC50 (SMMC-7721) [µM]	IC50 (Bel-7402) [µM]	Activity [1]	Activity (Aspergillus niger)	Activity (Alternaria brassicae)	Activity [2]	Activity (Escherichia coli)	Activity [3]	Activity (Staphylococcus aureus)
O=c1[nH]cc(F)c(=O)[nH]1 [FLUOROURACIL]	13.7	13	21.8							
O=c1[nH]c(Cc2ccc(O)cc2)nc2ccccc12	17.5		19.8	inactive	inactive	inactive	inactive	inactive	inactive	inactive
O=C(O)c1ccccc1-n1ncnc1Cc1ccc(O)cc1 [PENIPANOID A]		54.2		inactive	inactive	inactive	inactive	inactive	inactive	inactive
O=C(c1ccc(O)cc1)c1nc2ccccc2c(=O)[nH]1				inactive	inactive	inactive	inactive	inactive	inactive	inactive
O=C1N[C@H]2[C@H](c3ccc(O)cc3)N=CN2c2ccccc21				inactive	inactive	inactive	inactive	inactive	inactive	inactive
